The values below come from ChEMBL document CHEMBL1135760, “Anilinoquinazoline inhibitors of fructose 1,6-bisphosphatase bind at a novel allosteric site: synthesis, in vitro characterization, and X-ray crystallography” (J Med Chem, 2002).

Assay [1] can be described thus: Inhibition of human recombinant wild type fructose-1,6-bisphosphatase (F16BP).
The target in assay [2] is Fructose-1,6-bisphosphatase 1 (Rattus norvegicus, UniProt P19112, Q51K/Q56H). The assay can be described thus: Concentration required for 50% Inhibition against (F16BP) Fructose-1,6-bisphosphatase in rat double mutant (Gln50Lys Gln55His) enzyme using malachite green assay. A digest of the protocol: (§1)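 Recombinant rat liver F16BPase (wild type or Gln50Lys/Gln55His double, Gln50Lys or Gln55His single mutants), expressed in E. coli BL21(DE3) and purified, 40 ng/well. Enzyme added to substrate plus compound with no preincubation. Final buffer was 50 mM HEPES pH 7.2, 100 mM KCl, 2 mM MgCl2, 2 mM EGTA, 1 mM DTT, 500 μM fructose-1,6-bisphosphate. Incubation 40 min at room temperature. Released phosphate read at 620 nm with ammonium molybdate/malachite green. Means of ≥3 experiments. Dose-response tested up to 10 μM.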

In assay [3] the target is Fructose-1,6-bisphosphatase 1 (Rattus norvegicus, UniProt P19112, Q51K). The assay can be described thus: Concentration required for 50% Inhibition against (F16BP) Fructose-1,6-bisphosphatase in rat single mutant (Gln50Lys) enzyme using malachite green assay. A digest of the protocol: as §1
In assay [4] the target is T1, Fructose-1,6-bisphosphatase 1 (Rattus norvegicus, UniProt P19112, Q56H). The assay can be described thus: Concentration required for 50% Inhibition against (F16BP) Fructose-1,6-bisphosphatase in rat single mutant(Gln55His) enzyme using malachite green assay. Summed up: as §1
The target in assay [5] is T2, Fructose-1,6-bisphosphatase 1 (Rattus norvegicus, UniProt P19112).
T2 sequence (P19112 whole entry): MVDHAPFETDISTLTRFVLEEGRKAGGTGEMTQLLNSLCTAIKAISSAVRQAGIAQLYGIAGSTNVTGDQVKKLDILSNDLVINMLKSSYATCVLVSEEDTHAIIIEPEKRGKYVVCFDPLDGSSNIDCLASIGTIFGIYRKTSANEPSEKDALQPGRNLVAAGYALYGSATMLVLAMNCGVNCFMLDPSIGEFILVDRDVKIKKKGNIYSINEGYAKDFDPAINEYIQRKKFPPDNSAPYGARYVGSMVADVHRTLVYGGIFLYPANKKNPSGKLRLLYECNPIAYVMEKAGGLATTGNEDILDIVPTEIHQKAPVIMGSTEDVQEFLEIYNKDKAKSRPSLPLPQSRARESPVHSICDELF
The experiment in a line: Concentration required for 50% Inhibition against (F16BP) Fructose-1,6-bisphosphatase in rat wild type enzyme using malachite green assay. Summed up:
as §1

Assay [6] concerns the target T3, Epidermal growth factor receptor (Homo sapiens, UniProt P00533). The assay can be described thus: (§2) Inhibition of (EGFR) epidermal growth factor receptor tyrosine kinase.
In assay [7] the target is T1, Fructose-1,6-bisphosphatase 1. The assay can be described thus: Concentration required for 50% Inhibition against (F16BP) Fructose-1,6-bisphosphatase in rat single mutant (Gln55His) enzyme using malachite green assay. Summed up: as §1
For assay [8], the target named is T3, Epidermal growth factor receptor. The assay is described as §2. The note with it: concentration not given here.

As usually defined, the IC50 is the concentration needed to halve the response being measured. The inhibition is the drop in the measured response relative to a control, in per cent. Higher therefore signals strong suppression.

T3 sequence (P00533 whole entry): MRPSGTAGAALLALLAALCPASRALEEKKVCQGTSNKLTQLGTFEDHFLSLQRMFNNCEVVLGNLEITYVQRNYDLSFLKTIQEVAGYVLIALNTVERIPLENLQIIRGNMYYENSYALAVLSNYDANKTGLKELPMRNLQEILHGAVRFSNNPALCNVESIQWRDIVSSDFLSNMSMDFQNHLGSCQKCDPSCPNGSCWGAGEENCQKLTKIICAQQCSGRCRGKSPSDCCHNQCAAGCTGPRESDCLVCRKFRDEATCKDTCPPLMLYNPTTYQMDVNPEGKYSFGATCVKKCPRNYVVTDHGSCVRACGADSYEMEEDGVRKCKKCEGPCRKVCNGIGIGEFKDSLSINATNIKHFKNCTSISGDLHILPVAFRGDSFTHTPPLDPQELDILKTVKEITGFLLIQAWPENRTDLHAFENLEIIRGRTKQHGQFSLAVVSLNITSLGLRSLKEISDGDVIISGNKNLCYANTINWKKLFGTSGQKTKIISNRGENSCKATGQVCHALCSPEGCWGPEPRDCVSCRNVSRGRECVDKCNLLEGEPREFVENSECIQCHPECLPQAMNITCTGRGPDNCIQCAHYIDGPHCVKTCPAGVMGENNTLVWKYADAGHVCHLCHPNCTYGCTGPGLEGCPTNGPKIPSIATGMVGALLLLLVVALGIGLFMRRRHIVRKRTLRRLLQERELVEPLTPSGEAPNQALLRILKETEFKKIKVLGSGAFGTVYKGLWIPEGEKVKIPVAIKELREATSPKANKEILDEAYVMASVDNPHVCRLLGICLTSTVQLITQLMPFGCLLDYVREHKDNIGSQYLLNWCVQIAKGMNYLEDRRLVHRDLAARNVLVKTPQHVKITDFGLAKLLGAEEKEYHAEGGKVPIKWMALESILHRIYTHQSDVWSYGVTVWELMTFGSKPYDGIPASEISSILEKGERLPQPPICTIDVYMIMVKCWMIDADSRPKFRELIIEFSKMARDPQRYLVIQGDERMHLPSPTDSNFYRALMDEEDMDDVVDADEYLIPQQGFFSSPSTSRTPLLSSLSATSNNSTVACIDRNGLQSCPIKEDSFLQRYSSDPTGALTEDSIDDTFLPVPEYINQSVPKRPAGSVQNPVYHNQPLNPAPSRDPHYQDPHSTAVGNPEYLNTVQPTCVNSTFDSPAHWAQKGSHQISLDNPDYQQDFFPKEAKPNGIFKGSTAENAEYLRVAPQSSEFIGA
T1 sequence (P19112 2-363 Q56H limits assumed): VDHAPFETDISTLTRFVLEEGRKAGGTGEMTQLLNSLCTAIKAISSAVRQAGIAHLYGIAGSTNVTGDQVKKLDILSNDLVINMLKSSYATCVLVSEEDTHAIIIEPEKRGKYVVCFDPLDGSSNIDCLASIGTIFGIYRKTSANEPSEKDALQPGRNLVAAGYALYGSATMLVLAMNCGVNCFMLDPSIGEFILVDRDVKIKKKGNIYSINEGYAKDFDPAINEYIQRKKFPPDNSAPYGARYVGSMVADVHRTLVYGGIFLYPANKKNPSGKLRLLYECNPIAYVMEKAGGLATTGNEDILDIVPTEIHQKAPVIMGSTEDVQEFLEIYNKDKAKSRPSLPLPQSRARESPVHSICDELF
Fructose-1,6-bisphosphatase 1 (Rattus norvegicus, UniProt P19112, Q51K/Q56H), sequence (P19112 2-363 Q51K/Q56H limits assumed): as the sequence (P19112 2-363 Q56H limits assumed) above, with Q50K counted along it
Fructose-1,6-bisphosphatase 1 (Rattus norvegicus, UniProt P19112, Q51K), sequence (P19112 2-363 Q51K limits assumed): as the sequence (P19112 2-363 Q56H limits assumed) above, with Q50K, H55Q counted along it

For `CCOc1cc2ncnc(Nc3cccc(-c4csc(C)n4)c3)c2cc1OCC`, the IC50 in assay [1] was 0.64 µM; in assay [2], 0.79 µM; in assay [3], > 10 µM; in assay [4], 3.8 µM; in assay [5] it was > 10 µM.
In the case of `CCOc1cc2ncnc(Nc3cccc(-c4cncnc4)c3)c2cc1OCC`, the IC50 amounted to 1.2 µM in assay [1] and 1.1 µM in assay [6].
The matching figures for `CCOc1cc2nc(C)nc(Nc3cccc(-c4csc(C)n4)c3)c2cc1OCC`: 1 µM and 9 µM.
The matching figures for `CCOc1cc2ncnc(Nc3cccc(-c4cncs4)c3)c2cc1OCC`: 0.98 µM and 0.011 µM.
With `CCOc1cc2ncnc(Nc3cccc(-c4cocn4)c3)c2cc1OCC`, the IC50 in assay [1] came out at 3.6 µM; in assay [6] it was 0.72 µM.
The matching figures for `CCOc1cc2ncnc(Nc3cccc(-c4cc[nH]n4)c3)c2cc1OCC`: 0.73 µM and 0.011 µM.
For `CCOc1cc2ncnc(Nc3cccc(-c4csc(C(N)=O)n4)c3)c2cc1OCC`, the IC50 in assay [1] is 0.93 µM; in assay [7], 3 µM; in assay [2], 0.52 µM; in assay [3] it was > 10 µM; in assay [5] it was > 10 µM.
For `COc1cc2c(Nc3cccc(-c4csc(C)n4)c3)ncnc2cc1OC(C)C`, the IC50 in assay [1] was 2.3 µM.
For the compound `CCOc1cc2nc(CCCl)nc(Nc3cccc(-c4csc(C)n4)c3)c2cc1OCC`, in assay [1], the IC50 amounted to 1 µM. Also, in assay [8], the inhibition was determined as 11%.
Consider `CCOc1cc2ncnc(Nc3cccc(-c4nccs4)c3)c2cc1OCC`, for which the values for the IC50 in assay [1] and in assay [6] were 0.38 µM and 0.002 µM, respectively.
`CCOc1cc2ncnc(Nc3cccc(-c4csc(N(C)C)n4)c3)c2cc1OCC`: the IC50 in assay [1] worked out at 8 µM.
The same measure, in the same setting: to `CCOc1cc2nc(COC)nc(Nc3cccc(-c4csc(C)n4)c3)c2cc1OCC` belongs 1.4 µM; to `CCOc1cc2c(Nc3cccc(-c4csc(C)n4)c3)ncnc2cc1OC`, 1.2 µM.
Still for that read-out and setting: then `CCOc1cc2nc(CS(C)(=O)=O)nc(Nc3cccc(Br)c3)c2cc1OCC`, with > 10 µM; and `CCOc1cc2nc(CCl)nc(Nc3cccc(Br)c3)c2cc1OCC`, with > 10 µM.
Same read-out and setting: then `CCOc1cc2ncnc(Nc3cccc(-c4ccccn4)c3)c2cc1OCC`, with 0.39 µM.
Regarding `CCCc1nc(-c2cccc(Nc3ncnc4cc(OCC)c(OCC)cc34)c2)cs1`, the half-inhibitory concentration (IC50) in assay [1] was > 10 µM.
Regarding `CCCCOc1cc2ncnc(Nc3cccc(-c4csc(C)n4)c3)c2cc1OC`, in assay [1], the IC50 is > 10 µM.
On the same count and under the same terms, to `COc1cc2ncnc(Nc3cccc(-c4csc(C)n4)c3)c2cc1OC(C)C` belongs > 10 µM.
`CCOc1cc2nc(CCCCl)nc(Nc3cccc(-c4csc(C)n4)c3)c2cc1OCC`: the IC50 in assay [1] was found to be 4.1 µM. The compound also returned an inhibition in assay [8] of 31%.
`Cc1nc(-c2cccc(Nc3ncnc4cc5c(cc34)OCCO5)c2)cs1`: the IC50 in assay [1] is > 10 µM.
The same measure, in the same setting: to `CCC(C)Oc1cc2ncnc(Nc3cccc(-c4csc(C)n4)c3)c2cc1OC` (stereo not given) belongs 1.3 µM.
The same measure, in the same setting: then `CCOc1cc2nc(C(F)(F)F)nc(Nc3cccc(-c4csc(C)n4)c3)c2cc1OCC`, with > 10 µM.
As for `CCOc1cc2ncnc(Nc3cccc(-c4cnc(C)o4)c3)c2cc1OCC`, the IC50 was 4 µM in assay [1] and > 10 µM in assay [6].
Turning to `COCCOc1cc2ncnc(Nc3cccc(-c4csc(C)n4)c3)c2cc1OC`, the IC50 in assay [1] was > 10 µM.
In the case of `CCOc1cc2ncnc(Nc3cccc(C(=O)CBr)c3)c2cc1OCC`, the half-maximal inhibitory concentration (IC50) in assay [1] was > 10 µM.
`CCOc1cc2ncnc(Nc3cccc(-c4csc(N)n4)c3)c2cc1OCC`: the IC50 in assay [1] stood at 3.5 µM; in assay [6], 0.56 µM.
As for `CCOc1cc2ncnc(Nc3cccc(-c4csc(-c5ccccc5)n4)c3)c2cc1OCC`, in assay [1], the half-maximal inhibitory concentration (IC50) was > 10 µM.
Still for that read-out and setting: then `CCOc1cc2c(Nc3cccc(-c4csc(C)n4)c3)ncnc2c(OCC)c1OCC`, with > 10 µM.
For the compound `CCCOc1cc2ncnc(Nc3cccc(-c4csc(C)n4)c3)c2cc1OC`, in assay [1], the IC50 amounted to 5.6 µM.
Take `CCOc1cc2ncnc(Nc3cccc(-c4ccccc4)c3)c2cc1OCC`: in assay [1], the IC50 was > 10 µM.
The same measure, in the same setting: then `COc1cc2c(Nc3cccc(-c4csc(C)n4)c3)ncnc2cc1OCC(C)C`, with > 10 µM; and `CCOc1cc2ncnc(Nc3cccc(-c4csc(C(=O)O)n4)c3)c2cc1OCC`, with > 10 µM; and `CCOc1nc(-c2cccc(Nc3ncnc4cc(OCC)c(OCC)cc34)c2)cs1`, with 6.1 µM.
Same read-out and setting: then `CCOc1cc2ncnc(Nc3cccc(-c4nc(C)cs4)c3)c2cc1OCC`, with 0.65 µM.
On to `CCOc1cc2ncnc(Nc3cccc(-c4nc[nH]n4)c3)c2cc1OCC`, for which the IC50 in assay [1] came out at 0.64 µM; in assay [6], 0.39 µM.
The matching figures for `CCOc1cc2ncnc(Nc3cccc(-c4ccco4)c3)c2cc1OCC`: 1.4 µM and 0.003 µM.
For the compound `CCNCc1nc(Nc2cccc(-c3csc(C)n3)c2)c2cc(OCC)c(OCC)cc2n1`, the IC50 in assay [1] was found to be 6 µM.
For `CCOc1cc2ncnc(Nc3cccc(-c4cscn4)c3)c2cc1OCC`, the values for the IC50 in assay [1] and in assay [6] were 0.39 µM and 0.018 µM, respectively.
Consider `CCOc1cc2ncnc(Nc3cc(-c4csc(C)n4)cc(C(F)(F)F)c3)c2cc1OCC`, for which the IC50 in assay [1] is > 10 µM.
With `CCOc1cc2nc(CCl)nc(Nc3cccc(-c4csc(C)n4)c3)c2cc1OCC`, the IC50 in assay [1] was determined as 0.87 µM. In addition, in assay [8], the inhibition was found to be 10%.
Consider `CCOc1cc2ncnc(Nc3cc(-c4csc(C)n4)ccc3Br)c2cc1OCC`, for which the IC50 in assay [1] is > 10 µM.
As for `CCOc1cc2ncnc(Nc3cccc(-c4csc(CO)n4)c3)c2cc1OCC`, the IC50 is 2.9 µM in assay [7], 0.34 µM in assay [2], > 10 µM in assay [3] and > 10 µM in assay [5].
Take `COCCOc1cc2c(Nc3cccc(-c4csc(C)n4)c3)ncnc2cc1OC`: in assay [1], the IC50 is > 10 µM.
The same measure, in the same setting: then `CCOc1ccc(-c2csc(C)n2)cc1Nc1ncnc2cc(OCC)c(OCC)cc12`, with 1.8 µM; and `CCOc1cc2nc(Cn3ccnc3)nc(Nc3cccc(-c4csc(C)n4)c3)c2cc1OCC`, with 0.77 µM.
The same measure, in the same setting: then `CCOc1cc2nc(Cl)nc(Nc3cccc(-c4csc(C)n4)c3)c2cc1OCC`, with 2.6 µM.
The same measure, in the same setting: to `CCOc1cc2nc(CS(C)(=O)=O)nc(Nc3cccc(-c4csc(C)n4)c3)c2cc1OCC` belongs 2.1 µM.
With `CCOc1cc2ncnc(Nc3cccc(-c4ccc(C)cc4)c3)c2cc1OCC`, in assay [1], the IC50 was > 10 µM.
Same read-out and setting: then `CCOc1cc2ncnc(Nc3cccc(-c4csc(Cc5ccccc5)n4)c3)c2cc1OCC`, with > 10 µM.
Regarding `CCOc1cc2nc(CC)nc(Nc3cccc(-c4csc(C)n4)c3)c2cc1OCC`, the IC50 in assay [1] was determined as 1.5 µM; in assay [6], 9.3 µM.
The matching figures for `C#Cc1cc(Nc2ncnc3cc(OC)c(OC)cc23)ccc1F`: 0.25 µM and 0.004 µM.
For `CCCCOc1cc2c(Nc3cccc(-c4csc(C)n4)c3)ncnc2cc1OC`, the IC50 in assay [1] is > 10 µM.
